Source: ChEMBL document CHEMBL4052682, “Exploitation of Conformational Dynamics in Imparting Selective Inhibition for Related Matrix Metalloproteinases” (ACS Med Chem Lett, 2017)
pKi: −log10 of the molar value. Active and inactive are the calls of the source. The calls are words filed in the database; no cut-off is given here.

Key:
Collagenase 3 [1] = molecular target: T1, Collagenase 3 (Homo sapiens, UniProt P45452); test: Inhibition of human recombinant MMP-13 catalytic domain (104 to 274 residues) expressed in Escherichia coli using fluorogenic Mca-KPLGL-Dpa-AR-NH2 as substrate at 10 uM by fluorescence spectrophotometric analysis relative to control
Procedure, shortened: (§1)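 Single-concentration screen: compounds were incubated at 10 μM with each MMP and its substrate, and percent inhibition was measured.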

Neutrophil collagenase [2] = molecular target: T2, Neutrophil collagenase (Homo sapiens, UniProt P22894); test: (§2) Inhibition of human recombinant MMP-8 catalytic domain (99 to 269 residues) expressed in Escherichia coli using fluorogenic Mca-KPLGL-Dpa-AR-NH2 as substrate at 10 uM by fluorescence spectrophotometric analysis relative to control; conditions: 10 µM
T2 sequence (P22894 whole entry, the tested form may be a part): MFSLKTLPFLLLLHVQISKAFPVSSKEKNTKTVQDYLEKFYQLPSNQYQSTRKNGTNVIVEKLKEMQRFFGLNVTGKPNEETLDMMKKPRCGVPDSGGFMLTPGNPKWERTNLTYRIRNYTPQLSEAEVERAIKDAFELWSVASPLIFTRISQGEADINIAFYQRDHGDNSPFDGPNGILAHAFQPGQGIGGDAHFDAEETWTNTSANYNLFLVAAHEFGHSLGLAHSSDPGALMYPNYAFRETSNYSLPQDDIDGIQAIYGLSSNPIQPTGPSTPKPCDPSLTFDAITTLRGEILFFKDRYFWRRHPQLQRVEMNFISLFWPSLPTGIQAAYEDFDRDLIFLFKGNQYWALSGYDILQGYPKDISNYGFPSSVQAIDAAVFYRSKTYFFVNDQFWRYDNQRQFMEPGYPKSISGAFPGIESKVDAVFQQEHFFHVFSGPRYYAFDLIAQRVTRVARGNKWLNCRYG

[3] = molecular target: Matrix metalloproteinase-14 (Homo sapiens) (UniProt P50281); test: Inhibition of human recombinant MMP-14 catalytic domain ([…]) using fluorogenic MOCAc-Pro-Leu-Gly-Leu-A2pr(Dnp)-Ala-Arg-NH2 as substrate at 50 uM by fluorescence spectrophotometric analysis relative to control
[4] = molecular target: T3, Matrilysin (Homo sapiens) (UniProt P09237); test: Inhibition of human recombinant active MMP-7 expressed in Escherichia coli using fluorogenic MOCAc-Pro-Leu-Gly-Leu-A2pr(Dnp)-Ala-Arg-NH2 as substrate at 10 uM by fluorescence spectrophotometric analysis; procedure, shortened: as §1
T3 sequence (whole entry): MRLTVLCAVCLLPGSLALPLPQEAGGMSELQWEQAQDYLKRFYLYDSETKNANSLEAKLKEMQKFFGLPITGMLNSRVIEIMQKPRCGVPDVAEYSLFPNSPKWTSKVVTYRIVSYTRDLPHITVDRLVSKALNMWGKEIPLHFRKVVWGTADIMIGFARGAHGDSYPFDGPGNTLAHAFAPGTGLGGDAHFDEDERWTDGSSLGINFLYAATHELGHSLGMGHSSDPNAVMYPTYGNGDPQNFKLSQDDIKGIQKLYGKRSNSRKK

[5] = molecular target: T4, Interstitial collagenase (Homo sapiens) (UniProt P03956); test: Inhibition of human recombinant MMP-1 catalytic domain (100 to 268 residues) expressed in Escherichia coli using fluorogenic Mca-KPLGL-Dpa-AR-NH2 as substrate at 10 uM by fluorescence spectrophotometric analysis; procedure, shortened: as §1
T4 sequence (whole entry): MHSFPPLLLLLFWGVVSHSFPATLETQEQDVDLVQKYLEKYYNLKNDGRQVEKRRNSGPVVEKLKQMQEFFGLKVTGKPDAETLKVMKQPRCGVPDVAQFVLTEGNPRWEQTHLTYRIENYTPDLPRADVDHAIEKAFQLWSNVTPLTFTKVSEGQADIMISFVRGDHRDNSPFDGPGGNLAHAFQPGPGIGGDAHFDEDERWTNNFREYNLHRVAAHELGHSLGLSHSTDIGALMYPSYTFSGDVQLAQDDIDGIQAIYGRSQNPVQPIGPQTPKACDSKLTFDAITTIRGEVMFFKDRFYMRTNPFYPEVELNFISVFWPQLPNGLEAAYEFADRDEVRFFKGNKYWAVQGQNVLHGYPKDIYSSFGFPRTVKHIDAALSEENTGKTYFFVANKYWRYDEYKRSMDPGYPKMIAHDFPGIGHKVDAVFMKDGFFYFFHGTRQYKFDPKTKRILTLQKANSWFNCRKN

Collagenase 3 [6] = molecular target: T1, Collagenase 3; test: Inhibition of human recombinant MMP-13 catalytic domain (104 to 274 residues) expressed in Escherichia coli using fluorogenic Mca-KPLGL-Dpa-AR-NH2 as substrate by fluorescence spectrophotometric analysis
Procedure, shortened: (§3)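 Ki was determined only for compounds giving more than 50% inhibition in the 10 μM enzyme–substrate screen.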

[7] = molecular target: MMP-8 (neutrophil collagenase) (Homo sapiens, UniProt P22894); test: as §2; conditions: probe Mca-KPLGL-Dpa-AR-NH2 (fluorogenic)
Sequence of MMP-8 (neutrophil collagenase) (P22894 whole entry, the tested form may be a part): as the sequence (P22894 whole entry, the tested form may be a part) above

[8] = molecular target: Matrix metalloproteinase-9 (Homo sapiens) (UniProt P14780); test: Inhibition of human recombinant MMP-9 catalytic domain (107 to 449 residues) expressed in Escherichia coli using fluorogenic MOCAc-Pro-Leu-Gly-Leu-A2pr(Dnp)-Ala-Arg-NH2 as substrate at 10 uM by fluorescence spectrophotometric analysis; procedure, shortened: as §1
Sequence of Matrix metalloproteinase-9 (Homo sapiens) (P14780 whole entry, the tested form may be a part): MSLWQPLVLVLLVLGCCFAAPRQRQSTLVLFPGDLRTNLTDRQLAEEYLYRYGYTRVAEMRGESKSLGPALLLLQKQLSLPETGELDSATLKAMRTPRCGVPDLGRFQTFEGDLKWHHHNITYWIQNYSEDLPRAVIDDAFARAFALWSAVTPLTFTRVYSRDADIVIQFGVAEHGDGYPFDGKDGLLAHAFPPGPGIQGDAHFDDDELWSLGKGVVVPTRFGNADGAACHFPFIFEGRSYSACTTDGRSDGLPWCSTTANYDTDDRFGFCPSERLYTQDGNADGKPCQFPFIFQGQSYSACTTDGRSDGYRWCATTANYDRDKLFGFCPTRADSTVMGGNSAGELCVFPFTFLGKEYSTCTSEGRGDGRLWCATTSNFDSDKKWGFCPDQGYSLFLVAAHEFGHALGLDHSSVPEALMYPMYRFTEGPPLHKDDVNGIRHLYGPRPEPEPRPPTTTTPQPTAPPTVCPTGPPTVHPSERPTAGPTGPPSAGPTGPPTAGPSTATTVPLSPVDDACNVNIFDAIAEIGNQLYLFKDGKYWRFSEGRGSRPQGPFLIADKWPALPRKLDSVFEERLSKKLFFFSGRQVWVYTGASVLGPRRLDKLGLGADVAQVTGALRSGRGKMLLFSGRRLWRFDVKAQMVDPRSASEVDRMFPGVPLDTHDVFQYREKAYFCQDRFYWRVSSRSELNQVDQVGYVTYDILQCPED

[9] = molecular target: 72 kDa type IV collagenase (Homo sapiens) (UniProt P08253); test: Inhibition of human recombinant full length active MMP-2 expressed in mouse cells using fluorogenic MOCAc-Pro-Leu-Gly-Leu-A2pr(Dnp)-Ala-Arg-NH2 as substrate at 10 uM by fluorescence spectrophotometric analysis; format: biochemical; procedure, shortened: as §1
Sequence of 72 kDa type IV collagenase (Homo sapiens) (P08253 110-660 limits assumed): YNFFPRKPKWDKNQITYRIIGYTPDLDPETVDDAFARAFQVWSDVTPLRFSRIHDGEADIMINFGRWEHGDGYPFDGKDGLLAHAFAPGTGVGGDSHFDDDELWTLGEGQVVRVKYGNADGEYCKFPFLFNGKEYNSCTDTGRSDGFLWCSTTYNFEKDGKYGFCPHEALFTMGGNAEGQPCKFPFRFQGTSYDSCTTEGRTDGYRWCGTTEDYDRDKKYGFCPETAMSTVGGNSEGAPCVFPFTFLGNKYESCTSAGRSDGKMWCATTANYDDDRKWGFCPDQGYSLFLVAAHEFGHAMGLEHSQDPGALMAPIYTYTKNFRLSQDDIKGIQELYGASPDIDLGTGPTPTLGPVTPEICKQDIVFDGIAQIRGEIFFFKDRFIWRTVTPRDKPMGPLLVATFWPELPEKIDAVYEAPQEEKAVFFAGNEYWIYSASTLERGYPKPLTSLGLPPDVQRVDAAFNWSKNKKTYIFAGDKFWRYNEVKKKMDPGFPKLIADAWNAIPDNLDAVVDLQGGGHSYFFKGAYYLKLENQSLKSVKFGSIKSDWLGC

[10] = molecular target: Stromelysin-1 (Homo sapiens) (UniProt P08254); test: Inhibition of human recombinant MMP-3 catalytic domain expressed in Escherichia coli using fluorogenic MOCAc-Arg-Pro-Lys-Pro-Val-Glu-Nva-Trp-Arg-Lys(Dnp)-NH2 as substrate at 10 uM by fluorescence spectrophotometric analysis; procedure, shortened: as §1
Sequence of Stromelysin-1 (Homo sapiens) (P08254 100-477 limits assumed): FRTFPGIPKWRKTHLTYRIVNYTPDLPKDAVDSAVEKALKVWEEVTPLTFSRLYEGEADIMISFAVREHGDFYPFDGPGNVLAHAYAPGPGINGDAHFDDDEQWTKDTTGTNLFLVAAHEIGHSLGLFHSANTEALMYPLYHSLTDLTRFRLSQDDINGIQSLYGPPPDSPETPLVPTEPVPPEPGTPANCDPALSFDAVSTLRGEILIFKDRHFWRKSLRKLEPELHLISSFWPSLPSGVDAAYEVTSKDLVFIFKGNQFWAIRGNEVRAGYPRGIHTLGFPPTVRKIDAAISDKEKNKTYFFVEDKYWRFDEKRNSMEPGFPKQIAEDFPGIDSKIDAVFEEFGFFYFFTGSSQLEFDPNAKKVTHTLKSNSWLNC

Neutrophil collagenase [11] = molecular target: T2, Neutrophil collagenase; test: Inhibition of human recombinant MMP-8 catalytic domain (99 to 269 residues) expressed in Escherichia coli using fluorogenic Mca-KPLGL-Dpa-AR-NH2 as substrate by fluorescence spectrophotometric analysis; procedure, shortened: as §3
[12] = molecular target: Matrix metalloproteinase-14 (Homo sapiens) (UniProt P50281); test: Inhibition of human recombinant MMP-14 catalytic domain (89 to 265 residues) expressed in Escherichia coli using fluorogenic MOCAc-Pro-Leu-Gly-Leu-A2pr(Dnp)-Ala-Arg-NH2 as substrate at 10 uM by fluorescence spectrophotometric analysis; procedure, shortened: as §1
[13] = molecular target: Matrix metalloproteinase-14 (Homo sapiens) (UniProt P50281); test: Inhibition of human recombinant MMP-14 catalytic domain ([…]) using fluorogenic MOCAc-Pro-Leu-Gly-Leu-A2pr(Dnp)-Ala-Arg-NH2 as substrate at 10 uM by fluorescence spectrophotometric analysis relative to control; procedure, shortened: as §1
Mus musculus [14] = test: Clearance in CD-1 mouse at 1 mg/kg, iv administered as single dose by UPLC analysis relative to hepatic blood flow; format: ADME, organism-based; conditions: in vivo
Procedure, shortened: (§4)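 Mouse pharmacokinetics after a single 1 mg/kg intravenous dose. Three mice were sampled per time point and plasma concentration–time curves were built. Plasma levels were read at 2 min and at 24 h. AUC0-∞, clearance (also expressed as a percentage of hepatic blood flow), volume of distribution and elimination half-life were derived from the curves.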

[15] = AUC (0 to infinity) in CD-1 mouse at 10 mg/kg, po by UPLC analysis; format: ADME, organism-based; parameters: dose 10 mg/kg, time infinity, route oral; conditions: in vivo
Mus musculus [16] = test: Time at which plasma concentration stays above human recombinant MMP-13 Ki level in CD-1 mouse at 1 mg/kg, iv administered as single dose by UPLC analysis
[17] = Clearance in CD-1 mouse at 1 mg/kg, iv administered as single dose by UPLC analysis; format: ADME, organism-based; conditions: in vivo; procedure, shortened: as §4
[18] = AUC (0 to infinity) in CD-1 mouse at 1 mg/kg, iv administered as single dose by UPLC analysis; format: ADME, organism-based; parameters: dose 1 mg/kg, time infinity, route intravenous; conditions: in vivo; procedure, shortened: as §4
[19] = Elimination half life in CD-1 mouse at 1 mg/kg, iv administered as single dose by UPLC analysis; format: ADME, organism-based; conditions: in vivo, read-out: beta t1/2 (converted); procedure, shortened: as §4
[20] = Volume of distribution in CD-1 mouse at 1 mg/kg, iv administered as single dose by UPLC analysis; format: ADME, organism-based; conditions: in vivo; procedure, shortened: as §4
[21] = Elimination half life in CD-1 mouse at 10 mg/kg, po by UPLC analysis; format: ADME, organism-based; conditions: in vivo, read-out: beta t1/2 (converted)
Procedure, shortened: (§5)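 Mouse pharmacokinetics after a single 10 mg/kg oral dose. Three mice were sampled per time point, out to 48 h, and plasma concentration–time curves were built. Cmax and its time, elimination half-life and AUC0-∞ were derived. Absolute oral bioavailability came from the oral AUC relative to the intravenous (1 mg/kg) AUC, after dose adjustment.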

[22] = Cmax in CD-1 mouse at 10 mg/kg, po after 6 hrs by UPLC analysis; format: ADME, organism-based; parameters: dose 10 mg/kg, route oral; conditions: in vivo; procedure, shortened: as §5
[23] = Oral bioavailability in CD-1 mouse at 10 mg/kg by UPLC analysis; format: ADME, organism-based; conditions: in vivo; procedure, shortened: as §5
[24] = Plasma concentration in CD-1 mouse at 10 mg/kg, po after 48 hrs by UPLC analysis; conditions: in vivo
[25] = Plasma concentration in CD-1 mouse at 1 mg/kg, iv administered as single dose after 24 hrs by UPLC analysis; format: ADME, organism-based; procedure, shortened: as §4
[26] = Plasma concentration in CD-1 mouse at 1 mg/kg, iv administered as single dose after 2 mins by UPLC analysis; format: ADME, organism-based; procedure, shortened: as §4

SMILES	inhibition (Collagenase 3 [1])	inhibition (INH) (Neutrophil collagenase [2])	inhibition [4]	inhibition [5]	pKi (Collagenase 3 [6])	inhibition at 10 µM [7] [%]	inhibition [8]	inhibition [9]	inhibition [10]	pKi (Neutrophil collagenase [11])	inhibition [12]	inhibition [13] [%]	further results
O=C1COc2ccc(CNC(=O)c3cc(-c4ccccc4)n[nH]3)cc2N1	Active	Not Active											
O=C1COc2ccc(CNC(=O)c3nc4sc(C5CCCCC5)cc4c(=O)[nH]3)cc2N1	> 50%		inactive	inactive	7.61	> 50	inactive	inactive	inactive	8.48	inactive		inhibition [3]: 57%
O=C1COc2ccc(CNC(=O)c3cc(-c4cccc5ccccc45)n[nH]3)cc2N1	Active	Not Active											
O=C1COc2ccc(CNC(=O)c3nc4sc5c(c4c(=O)[nH]3)CCCCCC5)cc2N1	> 50%		inactive	inactive	9.23	> 50	inactive	inactive	inactive	9.15	inactive	14	
O=C1COc2ccc(CNC(=O)c3nc4scc(-c5ccc(C(F)(F)F)cc5)c4c(=O)[nH]3)cc2N1	> 50%		inactive	inactive	7.44	> 50	inactive	inactive	inactive	5.07	inactive	1	CL (Mus musculus [14]): 3%; AUC(0-inf) [15]: 6.92 µM·h; Time (Mus musculus [16]): 24 h; clearance [17]: 2.2 mL/min/kg; AUC(0-inf) [18]: 14.8 µM·h; half-life [19]: 5.3 h; Vd [20]: 1 L/kg; half-life [21]: 17.5 h; Cmax [22]: 400 nM; bioavailability [23]: 4.7%; Plasma concentration at 48 h [24]: 42 nM; concentration at 24 h [25]: 62 nM; concentration at 2 min [26]: 4400 nM
O=C1COc2ccc(CNC(=O)c3nc4scc(CCc5ccccc5)c4c(=O)[nH]3)cc2N1	> 50%		inactive	inactive	6.72	> 50	inactive	inactive	inactive	5.19	inactive	4	
O=C1COc2ccc(CNC(=O)c3nc4scc(C5CCCCC5)c4c(=O)[nH]3)cc2N1	> 50%		inactive	inactive	9.33	> 50	inactive	inactive	inactive	7.72	inactive	14	
O=C1COc2ccc(CNC(=O)c3cc(-c4ccsc4)n[nH]3)cc2N1	Active	Not Active											
